Assay results published in ChEMBL document CHEMBL4387722.

Legend:
[1] = molecular target: T1, Phosphotyrosine protein phosphatase (Mycobacterium tuberculosis, UniProt A0A045ISB3); assay: Inhibition of Mycobacterium tuberculosis His-tagged PtpB expressed in Escherichia coli Rosetta 2 (DE3) using pNPP as substrate after 30 mins by spectrophotometric method
T1 sequence (A0A045ISB3 whole entry): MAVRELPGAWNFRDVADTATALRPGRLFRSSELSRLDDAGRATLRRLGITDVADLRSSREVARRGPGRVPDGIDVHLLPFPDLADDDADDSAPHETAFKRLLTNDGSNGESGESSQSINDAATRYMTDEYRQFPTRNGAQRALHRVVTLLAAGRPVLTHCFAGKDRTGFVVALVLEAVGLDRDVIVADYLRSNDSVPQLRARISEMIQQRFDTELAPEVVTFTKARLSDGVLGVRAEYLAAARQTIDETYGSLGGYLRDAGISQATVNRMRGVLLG

[2] = molecular target: T2, Tyrosine-protein phosphatase non-receptor type 1 (Homo sapiens, UniProt P18031); assay: Inhibition of human PTPN1 expressed in Escherichia coli Rosetta 2 (DE3) using pNPP as substrate after 45 mins by spectrophotometric method
T2 sequence (P18031 whole entry): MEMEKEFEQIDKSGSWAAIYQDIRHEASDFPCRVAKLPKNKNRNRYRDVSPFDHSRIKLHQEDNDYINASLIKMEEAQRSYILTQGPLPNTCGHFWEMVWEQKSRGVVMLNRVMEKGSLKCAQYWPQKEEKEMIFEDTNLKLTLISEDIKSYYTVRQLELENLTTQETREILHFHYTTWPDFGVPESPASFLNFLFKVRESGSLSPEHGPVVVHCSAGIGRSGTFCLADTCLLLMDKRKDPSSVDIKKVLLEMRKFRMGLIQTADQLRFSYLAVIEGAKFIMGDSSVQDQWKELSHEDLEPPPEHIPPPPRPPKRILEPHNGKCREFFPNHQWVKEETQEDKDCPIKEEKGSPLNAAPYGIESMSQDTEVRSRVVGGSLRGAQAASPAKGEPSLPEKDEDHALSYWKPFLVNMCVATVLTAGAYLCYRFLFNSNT

[3] = molecular target: T3, Tyrosine-protein phosphatase non-receptor type 2 (Homo sapiens, UniProt P17706); assay: Inhibition of human PTPN2 expressed in Escherichia coli Rosetta 2 (DE3) using pNPP as substrate after 45 mins by spectrophotometric method
T3 sequence (P17706 whole entry): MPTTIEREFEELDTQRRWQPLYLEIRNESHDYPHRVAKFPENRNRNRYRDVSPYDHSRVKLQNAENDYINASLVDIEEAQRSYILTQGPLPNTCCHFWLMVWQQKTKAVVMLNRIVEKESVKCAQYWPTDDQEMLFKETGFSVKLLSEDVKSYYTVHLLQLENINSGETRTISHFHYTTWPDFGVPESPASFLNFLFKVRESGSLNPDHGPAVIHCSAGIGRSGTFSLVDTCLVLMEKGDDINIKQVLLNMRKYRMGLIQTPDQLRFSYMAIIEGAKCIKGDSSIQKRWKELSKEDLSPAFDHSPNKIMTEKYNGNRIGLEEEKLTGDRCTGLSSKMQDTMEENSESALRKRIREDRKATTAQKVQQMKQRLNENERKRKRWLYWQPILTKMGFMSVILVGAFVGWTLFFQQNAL

[4] = molecular target: T4, Tyrosine-protein phosphatase non-receptor type 5 (Homo sapiens, UniProt P54829); assay: Inhibition of human PTPN5 expressed in Escherichia coli Rosetta 2 (DE3) using pNPP as substrate after 45 mins by spectrophotometric method
T4 sequence (P54829 whole entry): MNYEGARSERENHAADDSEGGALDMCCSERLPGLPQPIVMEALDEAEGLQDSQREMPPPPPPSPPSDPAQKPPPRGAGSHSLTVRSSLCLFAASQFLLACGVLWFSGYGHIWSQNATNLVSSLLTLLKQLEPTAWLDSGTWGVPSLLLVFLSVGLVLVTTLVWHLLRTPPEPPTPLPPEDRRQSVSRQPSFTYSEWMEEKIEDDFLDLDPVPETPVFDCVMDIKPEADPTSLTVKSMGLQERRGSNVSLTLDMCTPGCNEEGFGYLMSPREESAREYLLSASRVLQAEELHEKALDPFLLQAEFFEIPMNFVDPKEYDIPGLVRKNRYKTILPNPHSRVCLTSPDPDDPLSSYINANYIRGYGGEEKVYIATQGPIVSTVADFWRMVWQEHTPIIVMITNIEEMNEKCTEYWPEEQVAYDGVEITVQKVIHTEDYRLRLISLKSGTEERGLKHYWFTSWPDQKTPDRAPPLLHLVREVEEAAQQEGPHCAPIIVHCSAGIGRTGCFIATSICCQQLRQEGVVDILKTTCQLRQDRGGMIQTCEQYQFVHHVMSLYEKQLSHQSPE

[5] = system: Mycobacterium tuberculosis; assay: Antitubercular activity against Mycobacterium tuberculosis H37Rv after 5 days at 200 uM relative to control; type: functional; conditions: 120 h
Summary of the method: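 M. tuberculosis grown in liquid culture with compound at a fixed 200 μM for 5 days. Growth inhibition expressed as percent of control.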

[6] = system: Mycobacterium tuberculosis; assay: Antitubercular activity against Mycobacterium tuberculosis H37Rv after 5 days; type: functional, organism-based; conditions: 120 h
[7] = Inhibition of refolded rhodanese (unknown origin) preincubated with Escherichia coli GroEL/GroES for 60 mins by measuring rhodanese enzyme activity followed by compound addition by Fe(SCN)3 dye based spectrometric analysis; set-up: species or system Homo sapiens
[8] = molecular target: T5, Malate dehydrogenase, mitochondrial (Sus scrofa, UniProt P00346); assay: Inhibition of refolded pig heart mitochondrial MDH preincubated with Escherichia coli GroEL/GroES for 45 mins using sodium mesoxalate as substrate followed by compound addition and measured after 20 to 30 mins by spectrometric analysis
T5 sequence (P00346 whole entry): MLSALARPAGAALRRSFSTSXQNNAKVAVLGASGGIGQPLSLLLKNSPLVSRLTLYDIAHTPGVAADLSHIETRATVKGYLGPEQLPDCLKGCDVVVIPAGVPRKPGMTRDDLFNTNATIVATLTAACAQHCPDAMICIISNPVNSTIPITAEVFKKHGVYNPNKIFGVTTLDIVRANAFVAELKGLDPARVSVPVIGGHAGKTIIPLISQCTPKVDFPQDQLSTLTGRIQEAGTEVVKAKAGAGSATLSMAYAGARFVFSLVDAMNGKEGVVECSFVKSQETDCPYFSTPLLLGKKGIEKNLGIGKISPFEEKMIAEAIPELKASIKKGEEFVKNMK

E. coli GroEL/ES [9] = molecular target: T6, E. coli GroEL/ES (Escherichia coli, UniProt P0A6F5); assay: Inhibition of Escherichia coli GroEL expressed in Escherichia coli DH5alpha/Escherichia coli GroES expressed in Escherichia coli BL21 (DE3) assessed as reduction in GroEL/GroES-mediated denatured rhodanese refolding by measuring rhodanese enzyme activity after 45 mins by Fe(SCN)3 dye based spectrometric analysis
E. coli GroEL/ES [10] = molecular target: T6, E. coli GroEL/ES; assay: Inhibition of Escherichia coli GroEL expressed in Escherichia coliDH5alpha/Escherichia coli GroES expressed in Escherichia coli BL21 (DE3) assessed as reduction in GroEL/GroES-mediated denatured pig heart mitochondrial MDH refolding by measuring MDH enzyme activity using sodium mesoxalate as substrate after 20 to 40 mins by spectrometric analysis
HSP60/HSP10 = HSP60/HSP10 (Homo sapiens, UniProt P10809); assay: Inhibition of human HSP60 expressed in Escherichia coli Rosetta 2(DE3)/human HSP10 expressed in Escherichia coli Rosetta 2(DE3) pLysS cells assessed as reduction in HSP60/HSP10-mediated denatured pig heart mitochondrial MDH refolding by measuring MDH enzyme activity using sodium mesoxalate as substrate after 40 to 60 mins by spectrometric analysis
[11] = Cytotoxicity against human THLE3 cells assessed as reduction in cell viability after 48 hrs by Alamar blue assay; type: cell-based
Summary of the method: (§1)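 Alamar Blue viability read-out. Human liver (THLE-3) and kidney (HEK 293) cells incubated with compound for 48 h. Tested in dose-response to derive CC50.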

[12] = Cytotoxicity against human HEK293 cells assessed as reduction in cell viability after 48 hrs by Alamar blue assay; type: cell-based; summary of the method: as §1

T6 sequence (P0A6F5 whole entry, looked up): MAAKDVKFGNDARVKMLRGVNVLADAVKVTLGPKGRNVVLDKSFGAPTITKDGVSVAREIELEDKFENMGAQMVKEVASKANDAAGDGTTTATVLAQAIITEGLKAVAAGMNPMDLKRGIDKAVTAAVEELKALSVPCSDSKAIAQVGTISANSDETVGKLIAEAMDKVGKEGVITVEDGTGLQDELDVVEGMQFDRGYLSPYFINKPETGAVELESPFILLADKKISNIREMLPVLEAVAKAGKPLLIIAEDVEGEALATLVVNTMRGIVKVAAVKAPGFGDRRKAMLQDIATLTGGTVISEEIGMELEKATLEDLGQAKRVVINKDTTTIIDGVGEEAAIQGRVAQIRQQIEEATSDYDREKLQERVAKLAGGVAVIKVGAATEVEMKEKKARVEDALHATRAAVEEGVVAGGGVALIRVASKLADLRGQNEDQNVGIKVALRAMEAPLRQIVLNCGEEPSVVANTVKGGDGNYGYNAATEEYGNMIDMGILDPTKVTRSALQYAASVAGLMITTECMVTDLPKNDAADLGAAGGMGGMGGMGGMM
Sequence of HSP60/HSP10 (P10809 whole entry): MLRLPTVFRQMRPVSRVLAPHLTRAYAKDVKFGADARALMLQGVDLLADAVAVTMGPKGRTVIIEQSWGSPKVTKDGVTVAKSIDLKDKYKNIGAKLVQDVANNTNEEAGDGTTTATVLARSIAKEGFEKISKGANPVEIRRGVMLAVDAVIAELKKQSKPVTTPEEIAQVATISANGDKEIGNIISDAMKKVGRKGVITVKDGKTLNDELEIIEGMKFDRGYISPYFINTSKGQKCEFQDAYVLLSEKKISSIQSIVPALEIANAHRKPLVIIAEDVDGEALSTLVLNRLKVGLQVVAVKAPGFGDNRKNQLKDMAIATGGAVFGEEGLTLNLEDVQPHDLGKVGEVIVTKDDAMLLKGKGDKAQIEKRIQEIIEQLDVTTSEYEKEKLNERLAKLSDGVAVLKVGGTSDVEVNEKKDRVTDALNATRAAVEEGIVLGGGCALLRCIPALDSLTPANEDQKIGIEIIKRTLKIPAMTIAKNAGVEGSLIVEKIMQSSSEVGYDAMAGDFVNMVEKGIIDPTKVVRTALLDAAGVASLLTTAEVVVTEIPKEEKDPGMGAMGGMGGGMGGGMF
Sequence of HSP60/HSP10 (P61604 whole entry, further chain): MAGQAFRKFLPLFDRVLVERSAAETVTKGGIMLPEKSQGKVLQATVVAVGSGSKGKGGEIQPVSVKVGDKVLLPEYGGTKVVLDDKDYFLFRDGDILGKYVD

| SMILES | IC50 [1] [µM] | IC50 [2] [µM] | IC50 [3] [µM] | IC50 [4] [µM] | inhibition at 200 µM [5] [%] | EC50 [6] [µM] | IC50 [7] [µM] | IC50 [8] [µM] | IC50 (E. coli GroEL/ES [9]) [µM] | IC50 (E. coli GroEL/ES [10]) [µM] | IC50 (HSP60/HSP10) [µM] | CC50 at 48 h [11] [µM] | CC50 at 48 h [12] [µM] |
| --- | --- | --- | --- | --- | --- | --- | --- | --- | --- | --- | --- | --- | --- |
| O=S(=O)(Nc1ccc(-c2nc3ccccc3o2)cc1)c1ccccc1 | 80 | 65 | 66 | 51 | 71 | 179 | > 100 | > 63 | 217 | 94 | > 100 | 96 | > 100 |
| COc1cccc(S(=O)(=O)Nc2ccc3oc(-c4ccccc4)nc3c2)c1 | > 100 | 86 | 87 | 44 | 83 | 162 | > 100 | > 63 | 220 | > 100 | > 100 | 37 | 63 |
| O=[N+]([O-])c1cc(S(=O)(=O)Nc2ccc(-c3nc4ccccc4o3)cc2)ccc1Cl | 35 | 38 | 62 | 46 | 52 | 193 | > 100 | > 63 | 44 | 20 | 17 | 24 | 85 |
| CCc1ccc(S(=O)(=O)Nc2ccc3oc(-c4ccccc4)nc3c2)cc1 | 67 | 57 | 55 | 42 | 87 | 148 | > 100 | > 63 | 237 | > 100 | > 100 | 63 | 81 |
| O=S(=O)(Nc1ccc2oc(-c3ccccc3)nc2c1)c1ccccc1 | 87 | 77 | 64 | 42 | 76 | 105 | > 100 | > 63 | 190 | > 100 | > 100 | 33 | 46 |
| C=Cc1ccc(S(=O)(=O)Nc2ccc3oc(-c4ccccc4)nc3c2)cc1 | 51 | 45 | 46 | 35 | 86 | 151 | > 100 | > 63 | 175 | > 100 | > 100 | 50 | 53 |
| O=S(=O)(Nc1ccc(-c2nc3ccccc3o2)cc1)c1ccc(F)cc1 | 64 | 68 | 76 | 59 | 83 | 144 | > 100 | > 63 | 224 | 93 | 73 | 77 | > 100 |
| Cc1ccccc1S(=O)(=O)Nc1ccc(-c2nc3ccccc3o2)cc1 | 38 | 52 | 50 | 32 | 58 | 176 | > 100 | > 63 | 111 | 76 | 85 | 86 | > 100 |
| O=S(=O)(Nc1ccc(-c2nc3ccccc3o2)cc1)c1ccc(Cl)s1 | 32 | 63 | 72 | 64 | 70 | 185 | > 100 | > 63 | 156 | 53 | 31 | 85 | > 100 |
| O=S(=O)(Nc1ccc2oc(-c3ccccc3)nc2c1)c1cccs1 | 81 | > 100 | 88 | 85 | 68 | > 200 | > 100 | > 63 | 214 | > 100 | 90 | 35 | 97 |
| Cc1ccc(S(=O)(=O)Nc2ccc3oc(-c4ccccc4)nc3c2)cc1 | 68 | 48 | 49 | 39 | 87 | 172 | > 100 | > 63 | 157 | > 100 | > 100 | 53 | 75 |
| O=S(=O)(Nc1ccc(-c2nc3ccccc3o2)cc1)c1ccc(F)c(C(F)(F)F)c1 | 36 | 40 | 36 | 43 | 77 | > 200 | > 100 | > 63 | 112 | 34 | 28 | 72 | 82 |
| O=S(=O)(Nc1ccc(-c2nc3ccccc3o2)cc1)c1ccccc1C(F)(F)F | 58 | 44 | 61 | 53 | 58 | > 200 | > 100 | > 63 | 166 | 75 | 74 | 91 | > 100 |
